KCNK9 inh – human KCNK9 channel inhibition; Q9NPC2; HEK293 KCNK9, FluxOR thallium flux fluorescence; active compounds read low; B-score at 10 µM; 310,000 compounds, 1.2% hits; AID 488922;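 active means ratio B-score over 3 SD below the library mean, with starting fluorescence within 5 SD of its mean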;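 further: negative B-score means less thallium flux so channel inhibition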
hERG protect – shields human hERG channel from block by proarrhythmic agents | Q12809 | CHO-hERG, FluxOR thallium flux, dofetilide IC70 present | activation (rescue from dofetilide block), less the hit threshold, % at 10 µM | 310,000 compounds, 0.51% hits | AID 1511;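 active means activation above the mean of controls blocked by dofetilide plus 5 SD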;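 further: thallium influx through hERG after potassium depolarization seen as dye fluorescence rise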
KCNQ1 block – blocks the human KCNQ1 potassium channel. P51787. CHO-K1 KCNQ1, FluxOR thallium flux fluorescence; active compounds read high. B-score at 10 µM. 310,000 compounds, 1.3% hits;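 active means compounds whose thallium flux B-score, printed positive for inhibition, exceeds three library SD while starting fluorescence stays within three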;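 further: channel opened by potassium depolarization with thallium stimulus after 20 min compound exposure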
Target sequence (P51787 whole entry, looked up): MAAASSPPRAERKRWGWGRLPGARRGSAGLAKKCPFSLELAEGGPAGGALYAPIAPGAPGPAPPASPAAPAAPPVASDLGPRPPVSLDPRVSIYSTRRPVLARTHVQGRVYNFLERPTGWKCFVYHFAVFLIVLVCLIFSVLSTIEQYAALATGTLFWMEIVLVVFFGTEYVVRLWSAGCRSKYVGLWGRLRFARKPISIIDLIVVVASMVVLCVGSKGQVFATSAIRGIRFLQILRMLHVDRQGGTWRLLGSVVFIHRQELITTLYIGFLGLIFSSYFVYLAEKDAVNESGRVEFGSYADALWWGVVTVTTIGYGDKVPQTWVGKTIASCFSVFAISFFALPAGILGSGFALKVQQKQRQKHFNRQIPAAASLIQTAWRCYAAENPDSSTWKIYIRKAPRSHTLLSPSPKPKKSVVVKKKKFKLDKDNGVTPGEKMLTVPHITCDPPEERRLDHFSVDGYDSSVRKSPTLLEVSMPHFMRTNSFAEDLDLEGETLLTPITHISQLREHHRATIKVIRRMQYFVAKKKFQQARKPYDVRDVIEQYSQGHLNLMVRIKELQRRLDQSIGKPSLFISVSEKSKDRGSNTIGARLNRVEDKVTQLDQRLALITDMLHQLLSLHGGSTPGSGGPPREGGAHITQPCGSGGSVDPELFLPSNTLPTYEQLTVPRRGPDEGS
Cl transport mod – KCC2 (human) Cl- transport modulation; Q9H2X9; KCC2 cells, thallium flux FluoZin-2 fluorescence; B-score of Tl+ flux slope (higher = more flux/activation; lower = inhibition) at 10 µM; 190,000 compounds, 2.2% hits;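 active means thallium flux slope and its plate-corrected score both differing from the plate sample mean at a set confidence after two filtering rounds, in either direction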;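 further: slope of fluorescence scaled to starting intensity during 10 to 20 s after thallium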
KCNK3 block – human KCNK3 channel inhibition, primary screen | O14649 | B-score at 10 µM | 340,000 compounds, 0.84% hits | AID 602410 | CHO-KCNK3 thallium flux, FluxOR fluorescence; active compounds read low;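 active means B-score under library mean minus 4 SD, starting fluorescence ratio at most library mean plus 5 SD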;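 further: more negative B-score means stronger inhibition of thallium flux through KCNK3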
KCNQ1 pot – potentiates or activates the human KCNQ1 potassium channel; B-score at 10 µM; 310,000 compounds, 0.35% hits; CHO-K1 KCNQ1, thallium flux FluxOR fluorescence; active compounds read high;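 active means fluorescence ratio B-score, a plate-corrected score, at least three library SD, with initial intensity B-score within 5 SD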
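System: CHO-K1 cells stably expressing KCNQ1 / Medium: assay buffer for compound exposure, DMSO matched across wells / Reagent: thallium- and potassium-containing depolarizing buffer / Compound: one concentration, matched DMSO / Incubation: 20 min compound pretreatment at room temperature / Measured by: kinetic FluxOR fluorescence, 10 s baseline plus 110 s post-stimulus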
* = called active by the depositor; i = inactive; . = not tested or not shown; ! = a repeat was not active. Most compounds without a hit are left out; they make up all but 4.1% or so of the library.

SMILES	KCNK9 inh	hERG protect	KCNQ1 block	Cl transport mod	KCNK3 block	KCNQ1 pot
COc1ccc(-n2nnnc2SCC(=O)Nc2c(C)n[nH]c2C)cc1	.	.	.	.	i	.
C/C(=N\Nc1ccccc1C(=O)O)c1ccncc1	i	-5.1	i	.	i	i
C=C(C)CNC(=S)N/N=C(\C)c1ccc(Cl)s1	i	2.8	i	12.7*	i	i
CCNC(=S)N/N=C(\C)c1cc2ccccc2o1	i	-5.0	i	9.11*	i	i
CN(C)CCCn1c(=S)[nH]c2sc3c(c2c1=O)CCCC3	i	-11.6	i	.	i	i
Cc1cccc(NC(=O)CCCN=C2NS(=O)(=O)c3ccccc32)c1C	.	.	.	.	i	.
Cc1ccc(-c2n[nH]c(=S)nc2-c2ccc(C)cc2)cc1	i	6.7*	i	.	i	i
CC1Cc2ccccc2N1C(=O)CN(C)CC(=O)Nc1ccc(F)cc1 (centres undefined)	.	.	.	.	i	.
N#CC1=C(N)Oc2ccc3ccccc3c2C1c1cccnc1 (centres undefined)	i	4.9*	i	-1.24	i	i
O=C1CC(N2CCN(C3CC(=O)N(CCc4ccccc4)C3=O)CC2)C(=O)N1CCc1ccccc1 (centres undefined)	i	-3.1	i	0.0262	i	i
CC(=O)N1N=C(c2cccc([N+](=O)[O-])c2)OC1c1ccc(Br)cc1 (centres undefined)	-6.97*	-5.2	i	-0.725	i	i
N#CC1=C(N)NC(SCC(=O)c2ccc(Cl)cc2)=C(C#N)C12CCCC2	i	-27.2	7*	-1.8	i	i
O=C1C2C3C=CC(O3)C2C(=O)N1N=Cc1cccc2ccccc12 (centres undefined)	.	.	.	.	i	.
CC(=O)Nc1ccc(N=c2cc([N+](=O)[O-])cc(Cl)n2O)cc1	i	-2.8	i	.	i	i
CCc1ccc(NC(=O)C(C)OC(=O)Cc2cc(OC)c(OC)c(OC)c2)cc1 (centres undefined)	.	.	.	.	-10.5*	.
NS(=O)(=O)c1ccc(N2N=C(c3ccccc3)CC2c2ccc(F)cc2)cc1 (centres undefined)	-7.74*	-10.4	6*	-0.0169	i	i
Cc1nc(NS(=O)(=O)c2ccccc2)sc1C(C)(C)C	i	-6.8	i	-0.295	i	i
CCC1CCCCN1C(=O)c1cccc(S(=O)(=O)Nc2cc(C(F)(F)F)ccc2Cl)c1 (centres undefined)	i	-14.7	7*	-3.01	i	i
CCN(CC)c1ccc(C(=C2C=CC(=[N+](CC)CC)C=C2)c2ccc(N(CC)CC)cc2)cc1	.	.	.	.	-11.6*	.
O=C(CSc1cccc[n+]1[O-])NC1CCCCC1	.	.	.	.	i	.
CC(C)S(=O)(=O)C1=NSC2=NC(=O)/C(=C\c3ccc(-c4ccccc4)o3)C(=N)N21	i	-30.3	8*	-3.41	i	i
O=C(O)c1ccccc1N/N=C/C1=C(N2CCOCC2)C(=C\c2ccccc2)/CC1	i	-22.5	9*	-1.37	i	i
Cc1ccc(CNC(=O)c2cc(C)nn2-c2ccccc2)cc1	i	-7.9	i	0.238	i	i
CCOC(=O)CSC1=NC(=O)/C(=C\c2ccc(Cl)cc2)S1	i	-12.2	6*	1.04	i	i
CC(C)C(C)(C#N)NC(=O)CSc1ncnc2sc(-c3ccccc3)cc12 (centres undefined)	i	4.3	i	-3.57*	i	i
SMILES	KCNK9 inh	hERG protect	KCNQ1 block	Cl transport mod	KCNK3 block	KCNQ1 pot
CCCc1cc(=O)[nH]c(SCCc2ccccc2)n1	i	-3.4	i	.	i	i
COc1ccc(CN2C(=O)c3ccccc3C(/C=N\OCc3ccc(F)cc3)C2=O)cc1 (centres undefined)	i	-13.0	10*	.	i	i
CCN(CC)CCn1c(=S)[nH]c2cc(Cl)ccc2c1=O	i	-8.7	i	25.5*	i	i
O=C(Cn1nnc2ccccc21)c1cccc([N+](=O)[O-])c1	i	5.3*	i	0.0873	i	i
COC(=O)c1ccc(OC(=O)CCN2c3ccccc3Sc3ccccc32)cc1	-7.51*	-11.2	i	-0.825	i	i
Cc1nnc(SCC(=O)N2CC(=O)Nc3ccccc32)n1Cc1ccccc1	i	-4.7	i	-0.00427	i	i
CC(C)CC(C(=O)Nc1cccc(O)c1)N1C(=O)c2ccccc2C1=O (centres undefined)	i	-1.7	i	.	i	i
Oc1ccccc1-c1nc(NCCN2CCOCC2)c2ccccc2n1	i	-25.1	i	.	i	i
CCOC(=O)C1CCCN(c2c(C(=O)c3ccccc3)cnc3ccc(OC)cc23)C1 (centres undefined)	i	-19.8	6*	-2.89	i	i
O=C(Nc1ccccc1)/C(=C/c1ccccc1)c1ccccc1	-6.99*	-10.8	i	-0.104	i	i
CC1CC(C)CN(CCCNC(=O)c2nn(C)c3c2CS(=O)(=O)c2ccccc2-3)C1 (centres undefined)	i	-10.0	i	.	i	i
COc1cccc(NC(=O)N2CCN(c3nc(-c4cccc(OC)c4)cs3)CC2)c1	i	-15.9	i	-2.22	i	i
CCC(=O)c1ccc(OCC(=O)OCC(=O)c2cc(C)n(CC3CCCO3)c2C)cc1 (centres undefined)	i	-16.1	i	.	i	i
CCCCCC(=O)Nc1cccc(-c2nc3ncccc3o2)c1	-7.4*	-18.0	i	-0.0543	i	i
CC1CN=C2C(C(=O)Nc3ccccc3)=C(O)CC(c3ccccc3)N21 (centres undefined)	i	-0.8	i	-2.43	i	i
CCOC(=O)C1=C(Nc2ccccc2)CC(C)(O)C(C(=O)OCC)C1c1ccc(Cl)cc1 (centres undefined)	.	.	.	0.339	-9.94*!	.
CNC(=O)c1c(NC(=O)c2ccc(S(=O)(=O)N(C)c3ccccc3)cc2)sc2c1CCN(C(C)C)C2	-8.12*	-18.2	i	.	.	i
COc1ccccc1C(=O)NNC(=O)C(=O)Nc1ccc(C)c(Cl)c1	i	60.7*	i	.	i	94*
COc1ccccc1-c1ccc(SCc2ccc(F)cc2)nn1	i	-12.0	i	-1.62	i	i
COc1ccc(CCNC(=O)c2cc(C(=O)c3cc(Cl)ccc3O)cn(CCc3ccc(OC)cc3)c2=O)cc1	i	-21.6	8*	-0.281	i	i
Cc1c(Cl)cccc1NC(=O)C(=O)NNC(=O)c1ccccc1F	i	-13.7	i	88.5*	i	i
O=C(COc1cccc(Cl)c1Cl)Nc1ccc2c(c1)CCC2	i	-5.3	i	-0.00736	i	i
Fc1cccc(CO/N=C/c2c(-c3ccccc3)nc3ccc(Cl)cn23)c1	-6.62*	6.7*	i	-0.791	i	i
CCSc1nc(C2CC2)cc(-c2cccs2)c1C#N	-6.79*	-7.2	i	.	i	i
O=C(Oc1ccc2ccccc2c1)c1cncc(Br)c1	i	-9.3	i	-0.274	i	i

Screening data: PubChem, several laboratories
